We go through 31 compounds from ChEMBL document CHEMBL4400513, “Aurone derivatives as promising antibacterial agents against resistant Gram-positive pathogens” (Eur J Med Chem, 2019).

Usually MIC stands for the lowest concentration found to suppress growth. Read a low MIC as greater potency. Broadly, the pIC50 is −log10 of the IC50, conventionally taken in molar units.

pIC50: −log10 of the molar value. Converted amounts (≈) assume the structure as drawn.

The test system of data set [1] is Pseudomonas aeruginosa. The data set can be described thus: Antimicrobial activity against Pseudomonas aeruginosa after 18 to 24 hrs in aerobic condition by two-fold serial dilutions method. It counts as functional. The method, boiled down: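 Colonies grown overnight (~16 h) in Mueller-Hinton broth at 37 °C, 200 rpm, diluted 1/100 and grown to log phase (OD600 ~0.6), then diluted to ~10^5 bacteria/mL. Exposed to 0 to 500 µM in 1:2 series (0.2% DMSO final control), aerobic, 37 °C, 18–24 h. OD600 read; MIC = lowest concentration without visible growth; n = 3.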

Data set [2] has as its system Staphylococcus aureus. The data set can be described thus: Antimicrobial activity against methicillin-resistant Staphylococcus aureus after 18 to 24 hrs in aerobic condition by two-fold serial dilutions method. It counts as functional. The method, boiled down:
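Strains grown on LB at 37 °C aerobically, then in Mueller-Hinton broth overnight at 200 rpm and brought to log phase (OD600 ~0.6). About 10^5 bacteria/mL exposed to two-fold serial dilutions 0–500 µM, DMSO 0.2% final as control. Aerobic incubation at 37 °C for 18–24 h; OD600 read; MIC = lowest concentration inhibiting visible growth. n = 3.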

Data set [3] has as its system IMR-90. The data set can be described thus: Cytotoxicity against human IMR90 cells assessed as reduction in cell viability after 48 hrs by Resazurin dye-based assay. Conditions: for pIC50: Homo sapiens, IMR-90, 48 h; for Activity: human, imr-90, 48 h. An outline of the steps: (§1)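 Normal human lung epithelial (BEAS-2B) and lung fibroblast (IMR-90) cells were grown in DMEM with 10% FCS. Cells were seeded at ~10^4/well, grown to confluence (48–72 h), then exposed to increasing concentrations for 48 h at 37 °C, 5% CO2, with 0.2% DMSO as control. Resazurin was added for 4 h and fluorescence read at 530/590 nm. Viability was normalized to DMSO wells and IC50 calculated.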

Data set [4] concerns BEAS-2B. The data set can be described thus: Cytotoxicity against human BEAS2B cells assessed as reduction in cell viability after 48 hrs by Resazurin dye-based assay. Conditions: for pIC50: Homo sapiens, BEAS-2B; for Activity: human, beas-2b. An outline of the steps: as §1

Turning to `CN1CCN(c2ccc(/C=C3\Oc4cccc(O)c4C3=O)cc2)CC1`, the MIC in data set [1] and in data set [2] was above 500 µM throughout.
On to `COc1cc(OC)c2c(c1)O/C(=C\c1ccc(C)cc1C)C2=O`, for which the minimal inhibitory concentration (MIC) in data set [1] and in data set [2] was above 500 µM in each case.
`O=C1/C(=C/c2ccc(C3CCCCC3)cc2)Oc2cc(O)cc(O)c21`: the pIC50 in data set [3] was 4.51; in data set [4], 4.48. Further, the Activity entry in data set [3] and in data set [4] was “Dose-dependent effect” throughout. Also, the values for the MIC in data set [1] and in data set [2] were above 500 µM and 7.8 µM (≈ 2.62 µg/mL), respectively.
Regarding `O=C1/C(=C/c2cccc(O)c2)Oc2cc(O)ccc21`, the minimum inhibitory concentration (MIC) in data set [1] and in data set [2] was above 500 µM throughout.
For the compound `O=C1/C(=C/c2ccccc2)Oc2c(O)cccc21`, the MIC in data set [1] and in data set [2] was above 500 µM each time.
Take `CCCCc1ccc(/C=C2\Oc3cc(O)cc(O)c3C2=O)cc1`: the negative logarithm of the IC50 (pIC50) in data set [3] is 4.10; in data set [4], 4.05. Also, the Activity result in data set [3] and in data set [4] was “Dose-dependent effect” throughout. The MIC in data set [1] was above 500 µM; in data set [2], 15.6 to 31.2 µM (≈ 4.84 to 9.7 µg/mL).
`O=C1/C(=C/c2cccc(O)c2)Oc2cc(O)cc(O)c21`: the minimum inhibitory concentration (MIC) is above 500 µM in data set [1] and 125 to 250 µM (≈ 33.8 to 67.6 µg/mL) in data set [2].
For `CC(C)c1ccc(/C=C2\Oc3cccc(O)c3C2=O)cc1`, in that order: above 500 µM and above 500 µM.
With `O=C1/C(=C/c2ccccc2)Oc2ccccc21` [(Z)-AURONE], the MIC in data set [1] and in data set [2] was above 500 µM throughout.
Turning to `O=C(O)c1ccc(/C=C2\Oc3c(O)cccc3C2=O)cc1`, the minimum inhibitory concentration (MIC) in data set [1] and in data set [2] was above 500 µM throughout.
On to `O=C1/C(=C/c2ccc(O)cc2)Oc2cc(O)cc(O)c21`, for which the results for the minimal inhibitory concentration (MIC) in data set [1] and in data set [2] were above 500 µM and 62.5 to 125 µM (≈ 16.9 to 33.8 µg/mL), respectively.
As to `O=C1/C(=C/c2ccc(O)cc2)Oc2cc(O)ccc21`, the minimum inhibitory concentration (MIC) in data set [1] and in data set [2] was above 500 µM throughout.
In the case of `CCc1ccc(/C=C2\Oc3cccc(O)c3C2=O)cc1`, the minimum inhibitory concentration (MIC) is above 500 µM in data set [1] and 62.5 to 125 µM (≈ 16.6 to 33.3 µg/mL) in data set [2].
Take `CC(C)(C)c1ccc(/C=C2\Oc3cccc(O)c3C2=O)cc1`: the MIC in data set [1] and in data set [2] was above 500 µM throughout.
Take `CCCCc1ccc(/C=C2\Oc3cccc(O)c3C2=O)cc1`: the minimum inhibitory concentration (MIC) in data set [1] and in data set [2] was above 500 µM each time.
Regarding `COc1ccc2c(c1)O/C(=C\c1ccc(OC)c(OC)c1)C2=O`, the minimal inhibitory concentration (MIC) in data set [1] and in data set [2] was above 500 µM each time.
`CN1CCN(c2ccc(/C=C3\Oc4cc(O)ccc4C3=O)cc2)CC1`: the MIC in data set [1] and in data set [2] was above 500 µM in each case.
With `O=C1/C(=C/c2ccc(O)cc2)Oc2cccc(O)c21`, the MIC is above 500 µM in data set [1] and 125 to 250 µM (≈ 31.8 to 63.6 µg/mL) in data set [2].
In the same order, the values of `COc1cccc(OC)c1/C=C1\Oc2cccc(O)c2C1=O` are above 500 µM and 250 µM (≈ 74.6 µg/mL).
In the case of `O=C1/C(=C/c2ccc(O)c(O)c2)Oc2c(O)cccc21`, the figures for the MIC in data set [1] and in data set [2] were above 500 µM and 125 to 250 µM (≈ 33.8 to 67.6 µg/mL), respectively.
On to `COc1cc(OC)c(/C=C2\Oc3cccc(O)c3C2=O)c(OC)c1`, for which the results for the MIC in data set [1] and in data set [2] were above 500 µM and 250 µM (≈ 82.1 µg/mL), respectively.
In the case of `O=C1/C(=C/c2ccc(O)c(O)c2)Oc2cccc(O)c21`, the figures for the MIC in data set [1] and in data set [2] were above 500 µM and 125 to 250 µM (≈ 33.8 to 67.6 µg/mL), respectively.
For `O=C1/C(=C/c2ccccc2)Oc2cccc(O)c21`, in that order: above 500 µM and above 500 µM.
For `O=C1/C(=C/c2ccc(O)cc2)Oc2ccccc21`, in that order: above 500 µM and above 500 µM.
Regarding `COc1ccc(/C=C2\Oc3cc(OC)cc(OC)c3C2=O)c(OC)c1`, the minimal inhibitory concentration (MIC) in data set [1] and in data set [2] was above 500 µM in each case.
Regarding `O=C1/C(=C/c2cc(O)c(O)c(O)c2)Oc2c(O)cccc21`, the MIC in data set [1] was above 500 µM; in data set [2], 125 to 250 µM (≈ 35.8 to 71.6 µg/mL).
Turning to `CCCCc1ccc(/C=C2\Oc3cc(OC)cc(OC)c3C2=O)cc1`, the minimal inhibitory concentration (MIC) in data set [1] and in data set [2] was above 500 µM in each case.
Take `O=C1/C(=C/c2ccccc2O)Oc2cc(O)ccc21`: the minimum inhibitory concentration (MIC) in data set [1] and in data set [2] was above 500 µM each time.
For `COc1cc(OC)c2c(c1)O/C(=C\c1ccccc1O)C2=O`, the minimal inhibitory concentration (MIC) in data set [1] and in data set [2] was above 500 µM throughout.
On to `Cc1ccc(/C=C2\Oc3cccc(O)c3C2=O)c(C)c1`, for which the MIC in data set [1] and in data set [2] was above 500 µM throughout.
Turning to `O=C1/C(=C/c2cccc(O)c2O)Oc2c(O)cccc21`, the MIC was above 500 µM in data set [1] and 250 µM (≈ 67.6 µg/mL) in data set [2].
